Measured values as given in ChEMBL document CHEMBL1153308 (Bioorg Med Chem Lett, 2009).

Legend:
[1] = Inhibition of HCV RNA dependent RNA polymerase; design: species or system Hepacivirus hominis
[2] = biological target: T1, Replicase polyprotein 1ab (Severe acute respiratory syndrome-related coronavirus, UniProt P0C6X7); test: Inhibition of ATPase activity of SCV helicase assessed as phosphate release by colorimetric assay
In short: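 Purified SCV NTPase/helicase (400 nM in 50 mM Tris/HCl pH 6.6) preincubated with compounds for 5 min at rt. Stopped with malachite green/molybdate reagent in 1 M HCl. A620 read after 5 min, with phosphate from a standard curve.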

[3] = biological target: T1, Replicase polyprotein 1ab; test: Inhibition of SCV helicase assessed as duplex-DNA unwinding by FRET based assay
In short: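 Substrate was 25-bp dsDNA with a 20-dT 5′-overhang. SCV helicase (150 nM in 20 mM HEPES pH 7.4) preincubated with compounds for 5 min at rt. Started with 5X reaction solution (5 mM MgCl2, 45 mM ATP, 25 mM DTT, 100 nM dsDNA substrate as 5X concentrations), then 2 min at 37 °C. Stopped with EDTA plus unmodified trap oligomer, with FRET read-out.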

O=C(O)/C(O)=C/C(=O)c1cccc(NCc2ccccc2)c1
IC50 [1]: 0.96 µM
IC50 [2]: > 50 µM
IC50 [3]: 5.4 µM

O=C(O)/C(O)=C/C(=O)c1ccc(OCc2ccccc2)cc1
IC50 [1]: 0.96 µM
IC50 [2]: 41.3 µM
IC50 [3]: 39.9 µM

O=C(O)/C(O)=C/C(=O)c1ccc(OCc2ccc(Cl)cc2)cc1
IC50 [1]: 0.96 µM
IC50 [2]: > 50 µM
IC50 [3]: > 50 µM

O=C(O)/C(O)=C/C(=O)c1cccc(OCc2ccccc2)c1
IC50 [1]: 0.96 µM
IC50 [2]: > 50 µM
IC50 [3]: > 50 µM

O=C(O)/C(O)=C/C(=O)c1cccc(OCc2ccc(Cl)cc2)c1
IC50 [1]: 0.96 µM
IC50 [2]: 24.4 µM
IC50 [3]: 13.6 µM

O=C(O)/C(O)=C/C(=O)c1ccccc1OCc1ccc(Cl)cc1
IC50 [1]: 0.96 µM
IC50 [2]: > 50 µM
IC50 [3]: 28.7 µM

O=C(O)/C(O)=C/C(=O)c1ccccc1OCc1ccccc1
IC50 [1]: 0.96 µM
IC50 [2]: > 50 µM
IC50 [3]: > 50 µM

O=C(O)/C(O)=C/C(=O)c1cccc(NCc2ccc(Cl)cc2)c1
IC50 [1]: 0.96 µM
IC50 [2]: > 50 µM
IC50 [3]: 11 µM
